Assay results from ChEMBL document CHEMBL4219109, “Design, synthesis and biological evaluation of novel hydroxamic acid based histone deacetylase 6 selective inhibitors bearing phenylpyrazol scaffold as surface recognition motif” (Bioorg Med Chem, 2018).
pIC50: −log10 of the molar value.

Assays:
Histone deacetylase 8 = target: T1, Histone deacetylase 8 (Homo sapiens, UniProt Q9BY41); test: (§1) Inhibition of full length recombinant human C-terminal His-tagged HDAC8 expressed in baculovirus infected sf9 cells using Boc-Lys-(TFA)-AMC as substrate preincubated for 15 mins followed by substrate addition measured after 60 mins by fluorescence assay
T1 sequence (Q9BY41 whole entry): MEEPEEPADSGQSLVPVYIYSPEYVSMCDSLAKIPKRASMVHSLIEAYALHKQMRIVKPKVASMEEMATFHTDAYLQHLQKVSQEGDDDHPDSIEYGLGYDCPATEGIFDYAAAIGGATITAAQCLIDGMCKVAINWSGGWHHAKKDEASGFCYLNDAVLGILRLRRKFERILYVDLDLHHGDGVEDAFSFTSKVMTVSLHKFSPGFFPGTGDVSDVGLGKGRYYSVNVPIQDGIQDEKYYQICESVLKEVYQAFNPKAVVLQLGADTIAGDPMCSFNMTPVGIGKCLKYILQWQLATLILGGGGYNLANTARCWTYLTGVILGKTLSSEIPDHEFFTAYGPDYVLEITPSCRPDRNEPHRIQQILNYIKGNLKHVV

HepG2 [1] = test: Potency index, ratio of vorinostat GI50 to compound GI50 for human HepG2 cells; type: functional
[2] = target: Histone deacetylase 3/Nuclear receptor corepressor 2 (HDAC3/NCoR2) (Homo sapiens, UniProt O15379); test: as §1, with “HDAC3/N-terminal GST-tagged NCOR2 (395 to 489 residues)” for “HDAC8”, “Boc-Lys-(Ac)-AMC” for “Boc-Lys-(TFA)-AMC”
Sequence of Histone deacetylase 3/Nuclear receptor corepressor 2 (HDAC3/NCoR2) (O15379 whole entry, the tested form may be a part): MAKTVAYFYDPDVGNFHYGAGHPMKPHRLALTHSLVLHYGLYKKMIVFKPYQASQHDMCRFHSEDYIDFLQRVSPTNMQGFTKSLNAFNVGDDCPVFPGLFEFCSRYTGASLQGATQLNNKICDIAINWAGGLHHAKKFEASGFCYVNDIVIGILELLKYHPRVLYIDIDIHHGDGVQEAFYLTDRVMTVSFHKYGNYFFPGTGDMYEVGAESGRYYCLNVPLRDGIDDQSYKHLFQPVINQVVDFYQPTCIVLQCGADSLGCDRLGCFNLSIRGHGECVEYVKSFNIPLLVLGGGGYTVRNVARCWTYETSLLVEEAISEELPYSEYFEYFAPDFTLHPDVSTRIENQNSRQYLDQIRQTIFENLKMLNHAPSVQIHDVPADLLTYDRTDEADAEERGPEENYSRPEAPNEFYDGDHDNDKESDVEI
Sequence of Histone deacetylase 3/Nuclear receptor corepressor 2 (HDAC3/NCoR2) (Q9Y618 whole entry, further chain, the tested form may be a part): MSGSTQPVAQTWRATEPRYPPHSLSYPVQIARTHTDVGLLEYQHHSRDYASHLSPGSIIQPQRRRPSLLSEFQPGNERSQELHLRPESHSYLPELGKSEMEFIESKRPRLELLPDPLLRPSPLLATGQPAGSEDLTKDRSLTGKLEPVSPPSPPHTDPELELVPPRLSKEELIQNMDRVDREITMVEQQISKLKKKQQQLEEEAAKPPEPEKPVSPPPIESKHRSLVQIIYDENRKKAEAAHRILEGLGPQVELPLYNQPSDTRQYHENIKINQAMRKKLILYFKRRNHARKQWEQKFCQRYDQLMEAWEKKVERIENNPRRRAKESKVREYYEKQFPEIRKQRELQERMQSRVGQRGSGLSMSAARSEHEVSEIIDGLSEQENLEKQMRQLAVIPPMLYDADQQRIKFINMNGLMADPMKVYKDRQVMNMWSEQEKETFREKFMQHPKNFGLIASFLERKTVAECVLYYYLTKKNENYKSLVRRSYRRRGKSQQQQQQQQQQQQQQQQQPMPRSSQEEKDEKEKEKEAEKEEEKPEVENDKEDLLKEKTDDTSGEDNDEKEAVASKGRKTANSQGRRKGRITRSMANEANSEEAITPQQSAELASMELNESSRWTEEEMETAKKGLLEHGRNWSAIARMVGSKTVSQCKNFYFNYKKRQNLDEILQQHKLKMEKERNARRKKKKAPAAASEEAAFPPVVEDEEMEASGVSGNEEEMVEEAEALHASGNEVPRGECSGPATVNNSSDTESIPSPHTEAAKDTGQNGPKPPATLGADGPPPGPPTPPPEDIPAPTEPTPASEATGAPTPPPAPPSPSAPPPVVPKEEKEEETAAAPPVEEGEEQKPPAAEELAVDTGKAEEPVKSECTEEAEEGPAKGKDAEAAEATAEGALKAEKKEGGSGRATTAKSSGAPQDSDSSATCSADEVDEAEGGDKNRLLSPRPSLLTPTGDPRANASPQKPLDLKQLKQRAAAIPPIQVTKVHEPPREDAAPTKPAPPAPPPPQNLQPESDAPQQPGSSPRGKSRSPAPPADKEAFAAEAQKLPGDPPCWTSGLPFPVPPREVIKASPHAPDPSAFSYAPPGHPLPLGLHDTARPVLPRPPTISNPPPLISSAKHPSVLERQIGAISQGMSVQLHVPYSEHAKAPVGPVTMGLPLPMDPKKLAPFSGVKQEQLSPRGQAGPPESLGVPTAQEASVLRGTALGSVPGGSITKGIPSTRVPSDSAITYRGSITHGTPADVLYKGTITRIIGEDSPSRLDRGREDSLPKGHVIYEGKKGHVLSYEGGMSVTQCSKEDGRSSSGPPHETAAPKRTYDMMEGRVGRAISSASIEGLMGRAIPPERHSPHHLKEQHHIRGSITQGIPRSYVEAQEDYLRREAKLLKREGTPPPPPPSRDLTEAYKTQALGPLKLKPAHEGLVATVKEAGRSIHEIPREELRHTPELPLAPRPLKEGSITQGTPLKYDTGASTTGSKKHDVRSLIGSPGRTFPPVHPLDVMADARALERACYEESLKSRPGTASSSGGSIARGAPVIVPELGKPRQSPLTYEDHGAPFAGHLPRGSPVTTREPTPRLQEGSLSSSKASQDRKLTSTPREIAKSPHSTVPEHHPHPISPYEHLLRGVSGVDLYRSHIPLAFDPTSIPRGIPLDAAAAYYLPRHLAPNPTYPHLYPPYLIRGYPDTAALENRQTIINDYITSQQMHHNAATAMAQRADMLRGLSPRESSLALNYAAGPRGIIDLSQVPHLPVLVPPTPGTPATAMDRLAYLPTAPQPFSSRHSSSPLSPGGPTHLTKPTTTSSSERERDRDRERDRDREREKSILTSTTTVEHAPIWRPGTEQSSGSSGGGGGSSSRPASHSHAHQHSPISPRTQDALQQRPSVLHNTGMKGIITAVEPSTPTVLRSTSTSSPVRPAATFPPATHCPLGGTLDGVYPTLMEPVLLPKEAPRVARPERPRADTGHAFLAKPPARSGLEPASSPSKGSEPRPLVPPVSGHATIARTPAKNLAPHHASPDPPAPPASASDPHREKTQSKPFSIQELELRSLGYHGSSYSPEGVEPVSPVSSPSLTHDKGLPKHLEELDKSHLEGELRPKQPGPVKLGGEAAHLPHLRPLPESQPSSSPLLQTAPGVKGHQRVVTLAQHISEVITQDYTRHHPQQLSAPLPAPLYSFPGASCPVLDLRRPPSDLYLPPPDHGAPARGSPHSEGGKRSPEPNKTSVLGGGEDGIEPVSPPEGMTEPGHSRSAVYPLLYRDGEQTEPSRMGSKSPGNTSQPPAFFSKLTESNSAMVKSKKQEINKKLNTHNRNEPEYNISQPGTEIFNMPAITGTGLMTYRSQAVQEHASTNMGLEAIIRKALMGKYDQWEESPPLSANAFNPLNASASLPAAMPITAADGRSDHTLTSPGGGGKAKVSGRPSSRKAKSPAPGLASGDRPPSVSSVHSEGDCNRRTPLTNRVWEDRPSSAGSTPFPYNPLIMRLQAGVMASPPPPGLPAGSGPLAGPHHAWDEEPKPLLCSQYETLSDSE

Histone deacetylase 2 = Histone deacetylase 2 (Homo sapiens, UniProt Q92769); test: Inhibition of full length recombinant human C-terminal His-tagged HDAC2 expressed in baculovirus infected sf9 cells using Boc-Lys-(Ac)-AMC as substrate preincubated for 15 mins followed by substrate addition measured after 60 mins by fluorescence assay
Sequence of Histone deacetylase 2 (Q92769 whole entry): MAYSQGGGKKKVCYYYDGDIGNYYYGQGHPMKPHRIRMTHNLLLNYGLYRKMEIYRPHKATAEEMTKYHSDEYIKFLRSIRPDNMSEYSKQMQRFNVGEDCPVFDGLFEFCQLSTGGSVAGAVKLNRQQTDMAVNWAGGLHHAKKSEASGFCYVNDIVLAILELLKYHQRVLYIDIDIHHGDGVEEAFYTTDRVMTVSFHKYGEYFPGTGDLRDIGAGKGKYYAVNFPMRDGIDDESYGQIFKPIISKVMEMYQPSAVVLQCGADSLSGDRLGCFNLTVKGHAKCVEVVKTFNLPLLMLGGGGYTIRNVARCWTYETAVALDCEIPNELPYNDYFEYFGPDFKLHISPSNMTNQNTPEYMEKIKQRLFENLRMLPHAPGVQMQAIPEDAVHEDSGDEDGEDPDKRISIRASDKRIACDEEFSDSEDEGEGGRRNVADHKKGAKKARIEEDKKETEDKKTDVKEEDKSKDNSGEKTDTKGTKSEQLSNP

Histone deacetylase = test: Inhibition of HDAC in human HeLa nuclear extract using Boc-Lys-(Ac)-AMC as substrate preincubated for 15 mins followed by substrate addition measured after 60 mins by fluorescence assay; type: protein assay
Histone deacetylase 1 = Histone deacetylase 1 (Homo sapiens, UniProt Q13547); test: Inhibition of full length recombinant human C-terminal FLAG/His-tagged HDAC1 expressed in baculovirus infected sf9 cells using Boc-Lys-(Ac)-AMC as substrate preincubated for 15 mins followed by substrate addition measured after 60 mins by fluorescence assay
Sequence of Histone deacetylase 1 (Q13547 whole entry): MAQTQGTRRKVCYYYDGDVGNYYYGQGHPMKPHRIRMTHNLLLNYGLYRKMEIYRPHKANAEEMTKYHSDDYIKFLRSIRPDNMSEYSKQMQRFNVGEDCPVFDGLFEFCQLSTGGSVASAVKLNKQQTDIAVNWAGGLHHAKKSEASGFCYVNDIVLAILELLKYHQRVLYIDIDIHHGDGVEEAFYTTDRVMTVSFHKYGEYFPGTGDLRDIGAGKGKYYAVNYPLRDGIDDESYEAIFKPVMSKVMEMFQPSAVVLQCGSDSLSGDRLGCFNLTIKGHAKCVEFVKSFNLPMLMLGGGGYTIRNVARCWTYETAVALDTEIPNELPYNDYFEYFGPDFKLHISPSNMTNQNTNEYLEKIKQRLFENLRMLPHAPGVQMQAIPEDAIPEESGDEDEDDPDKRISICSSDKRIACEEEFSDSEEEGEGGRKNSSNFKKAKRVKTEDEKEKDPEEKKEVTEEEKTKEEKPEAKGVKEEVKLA

HepG2 [3] = test: Antiproliferative activity against human HepG2 cells after 96 hrs by MTT assay; type: functional; conditions: Homo sapiens, HepG2, 96 h
Outline: (§2)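 Cells from Shanghai Cell Bank; A549 grown in high-glucose DMEM and HepG2 in MEM, both with 10% FBS plus penicillin/streptomycin, at 37°C in 5% CO₂. Seeded at 1.5-3.5×10⁴ cells/well for 24 h, then given graded compound concentrations for 96 h. MTT solution (2 mg/mL) added for 4 h, formazan dissolved in DMSO, A570 read. Growth expressed as treated/untreated cell number ratio.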

A549 = test: Antiproliferative activity against human A549 cells after 96 hrs by MTT assay; type: functional; conditions: Homo sapiens, A549, 96 h; outline: as §2
[4] = target: T2, Protein deacetylase HDAC6 (Homo sapiens, UniProt Q9UBN7); test: Inhibition of full length recombinant human N-terminal GST-tagged HDAC6 expressed in baculovirus infected sf9 cells using Boc-Lys-(Ac)-AMC as substrate preincubated for 15 mins followed by substrate addition measured after 60 mins by fluorescence assay
T2 sequence (Q9UBN7 whole entry): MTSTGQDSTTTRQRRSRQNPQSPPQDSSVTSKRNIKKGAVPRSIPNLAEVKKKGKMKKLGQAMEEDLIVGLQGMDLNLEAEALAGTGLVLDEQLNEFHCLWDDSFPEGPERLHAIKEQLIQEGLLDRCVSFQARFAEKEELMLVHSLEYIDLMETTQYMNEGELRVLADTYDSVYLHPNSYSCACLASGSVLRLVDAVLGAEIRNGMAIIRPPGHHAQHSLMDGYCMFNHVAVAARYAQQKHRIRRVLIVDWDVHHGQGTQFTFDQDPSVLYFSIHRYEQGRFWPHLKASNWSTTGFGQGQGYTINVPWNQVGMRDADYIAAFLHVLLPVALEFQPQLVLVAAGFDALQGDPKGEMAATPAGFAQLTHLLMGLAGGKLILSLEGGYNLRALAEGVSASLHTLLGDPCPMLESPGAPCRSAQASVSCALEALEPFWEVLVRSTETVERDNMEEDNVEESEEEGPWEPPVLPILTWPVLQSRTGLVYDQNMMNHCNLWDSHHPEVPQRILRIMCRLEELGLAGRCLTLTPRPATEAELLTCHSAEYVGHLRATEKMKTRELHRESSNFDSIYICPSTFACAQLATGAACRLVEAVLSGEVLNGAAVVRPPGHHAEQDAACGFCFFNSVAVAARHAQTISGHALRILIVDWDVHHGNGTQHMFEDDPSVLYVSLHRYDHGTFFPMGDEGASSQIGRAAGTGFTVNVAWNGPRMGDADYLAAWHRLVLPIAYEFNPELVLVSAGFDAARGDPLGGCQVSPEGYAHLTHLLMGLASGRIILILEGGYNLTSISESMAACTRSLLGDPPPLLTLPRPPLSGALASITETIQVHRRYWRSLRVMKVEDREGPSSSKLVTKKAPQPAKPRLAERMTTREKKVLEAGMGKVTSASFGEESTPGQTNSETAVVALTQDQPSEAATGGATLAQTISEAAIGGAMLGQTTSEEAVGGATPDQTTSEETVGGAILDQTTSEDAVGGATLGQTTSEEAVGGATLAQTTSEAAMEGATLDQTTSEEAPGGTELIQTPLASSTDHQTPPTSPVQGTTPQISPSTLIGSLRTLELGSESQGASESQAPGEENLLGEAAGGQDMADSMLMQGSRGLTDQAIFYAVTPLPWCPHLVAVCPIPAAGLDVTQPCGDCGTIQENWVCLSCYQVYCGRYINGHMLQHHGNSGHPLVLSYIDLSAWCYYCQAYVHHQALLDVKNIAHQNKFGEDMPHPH

pIC50 (Histone deacetylase 8): < 5.30
pIC50 [2]: 5.92
pIC50 (Histone deacetylase 2): 5.70
IC50 (Histone deacetylase): 1439 nM
pIC50 (Histone deacetylase 1): 5.69
GI50 (HepG2 [3]): 3630 nM
GI50 (A549): 33000 nM
pIC50 [4]: 7.70
Structure (SMILES): Cc1cc(-c2ccc(F)cc2)n(Cc2ccc(C(=O)NO)cc2)n1
RatioGI50 (HepG2 [1]): 6
